Hits are enriched below; roughly 4.1% of the tested compounds scored in any of these assays.
Efflux pump inh: blocks antifungal efflux pumps in multiplex yeast assay; S. cerevisiae Candida pump triplex, Nile Red efflux; inhibition, % at 10 µM; 0.44% of 330,000 active;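 active means plate passing quality check with inhibition over a set limit, or well fluorescence over plate mean plus 4 SD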;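 further: Nile Red retained in pooled yeast measured as flow cytometry median fluorescence; higher means more Nile Red kept so more efflux inhibition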
TbMetRS inhib: Trypanosoma brucei MetRS inhibition. inhibition, % at 11.9 µM. 0.4% of 360,000 active. AID 624268. purified T. brucei MetRS, ATP depletion, Kinase-Glo luminescence;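 active means inhibition above a per-plate cutoff of the control wells' mean inhibition plus 3 SD, cut at about 5.5% in these data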
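Test system – parasite MetRS enzyme · Reagent – substrates ATP, L-methionine and bulk Escherichia coli tRNA · Doses – 11.9 µM compound single dose, 0.9% DMSO · Times – 15 min enzyme-compound preincubation, 2 h reaction, 10 min detection, 25 °C · Signal – Kinase-Glo luminescence, ATP depletion format · Controls – DMSO-only wells as low control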
TAG inh: triacylglycerol accumulation inhibition. H9c2 cells, Nile Red lipid (TAG) fluorescence; cells loaded with 200 µM oleic acid. inhibition, % at 12.5 µM. 0.66% of 230,000 active. AID 651582;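 active means pattern-corrected inhibition of lipid staining of at least 50% with the nuclear-stain viability signal not falling by more than 50%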
SMARCA2 activ: activators of SMARCA2 function | MG213 cells, MMTV-luciferase reporter, dexamethasone, overnight | activation, % at 9.1 µM | 1% of 370,000 active; in the data active means activation above about 7.8%
AHR activator: activates the human aryl hydrocarbon receptor. P35869. AHR-responsive luciferase reporter cells, luminescence. activation, % at 5 µM. 2.5% of 320,000 active. AID 2796; in the data active means activation above about 47%
Target sequence (P35869 whole entry, looked up): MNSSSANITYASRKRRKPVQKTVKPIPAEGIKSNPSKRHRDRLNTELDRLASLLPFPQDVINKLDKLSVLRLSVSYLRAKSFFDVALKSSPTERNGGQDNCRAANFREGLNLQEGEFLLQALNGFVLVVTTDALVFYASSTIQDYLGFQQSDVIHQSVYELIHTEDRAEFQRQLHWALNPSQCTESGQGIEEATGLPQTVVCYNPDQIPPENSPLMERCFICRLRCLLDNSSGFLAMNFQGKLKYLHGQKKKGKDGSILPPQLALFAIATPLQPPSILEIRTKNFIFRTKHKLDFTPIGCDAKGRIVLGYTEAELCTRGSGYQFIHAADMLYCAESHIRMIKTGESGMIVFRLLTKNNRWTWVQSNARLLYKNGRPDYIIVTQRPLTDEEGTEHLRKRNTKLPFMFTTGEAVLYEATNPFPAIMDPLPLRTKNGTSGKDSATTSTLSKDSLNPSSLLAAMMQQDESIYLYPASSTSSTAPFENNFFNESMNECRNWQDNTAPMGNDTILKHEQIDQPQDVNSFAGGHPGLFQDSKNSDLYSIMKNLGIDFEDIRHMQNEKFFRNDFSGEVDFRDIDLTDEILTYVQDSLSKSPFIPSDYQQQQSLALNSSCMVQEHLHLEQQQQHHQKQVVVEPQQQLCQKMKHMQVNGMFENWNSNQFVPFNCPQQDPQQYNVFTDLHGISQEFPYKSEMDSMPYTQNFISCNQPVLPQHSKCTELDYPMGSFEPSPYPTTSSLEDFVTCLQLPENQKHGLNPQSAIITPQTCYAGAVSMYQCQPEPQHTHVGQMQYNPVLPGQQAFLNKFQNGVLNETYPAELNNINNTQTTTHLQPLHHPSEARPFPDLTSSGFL
Yeast cmpd fluor: flagged as fluorescent in efflux inhibitor counter-screen; shares compounds with Efflux pump inh; S. cerevisiae AD/pABC3, compound fluorescence, flow cytometry; fluorescence ratio to DMSO, % at 10 µM; 4% of 1,700 active;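 active means fluorescence ratio to DMSO above its plate's cutoff, the plate mean ratio plus 5 SD, cut at about 210% in these data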;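 further: unstained yeast with no Nile Red so the signal is compound autofluorescence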
CaMdr1 efflux inh: inhibitors of Candida albicans Mdr1 efflux pump; shares compounds with Efflux pump inh; S. cerevisiae AD/CaMDR1, Nile Red efflux, flow cytometry; AID 588518; inhibition, % at 10 µM; 1% of 1,700 active; in the data active means inhibition above about 26%;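 further: higher means more Nile Red retained so more efflux inhibition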
Cdr2 pump inh: inhibitors of Candida albicans Cdr2 efflux pump | Nile Red retention ratio vs DMSO, % at 10 µM | S. cerevisiae AD/CaCDR2, Nile Red retention, flow cytometry | shares compounds with Efflux pump inh | 4% of 1,700 active | AID 588520; in the data active means Nile Red retention ratio vs DMSO above about 190%;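 further: higher ratio means more blocking of Cdr2 efflux of the dye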
Cdr1 pump inh: inhibitors of Candida albicans Cdr1 efflux pump; S. cerevisiae AD/CaCDR1, Nile Red efflux, flow cytometry; inhibition, % at 10 µM; 1% of 1,700 active; AID 588522; shares compounds with Efflux pump inh;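 active means inhibition above the screen-wide mean plus twice its standard deviation, cut at about 32% in these data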
TbMetRS confirm: Trypanosoma brucei MetRS inhibition confirmed; inhibition, % at 11.9 µM; shares compounds with TbMetRS inhib; 93% of 1,400 active; AID 624412; T. brucei MetRS enzyme, luminescence (ATP depletion); in the data active means inhibition above about 7%
Jurkat tox: Jurkat T cell cytotoxicity for MetRS hits. inhibition, % at 8.3 µM. Jurkat cells viability, ATP luminescence. 12% of 1,400 active. shares compounds with TbMetRS inhib. AID 624413; in the data active means inhibition above about 15%
Tb MetRS inh FP: inhibits T. brucei methionyl tRNA synthetase in orthogonal FP test | AID 651607 | 44% of 1,400 active | purified T. brucei MetRS, fluorescence polarization | shares compounds with TbMetRS inhib | inhibition, % at 11.9 µM; in the data active means inhibition above about 17%
H9c2 TAG conf: confirmation of triacylglycerol accumulation inhibitors; shares compounds with TAG inh; H9c2 lipid accumulation, Nile Red fluorescence; cells loaded with 200 µM oleic acid; inhibition, % at 12.5 µM; 71% of 990 active;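 active means mean inhibition across replicates of 40% or more; inactive means mean inhibition below 40%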
SMARCA2 conf: confirmation of SMARCA2 (BRM) function activators; shares compounds with SMARCA2 activ; MG213 cells, MMTV-luciferase with dexamethasone, luminescence, overnight; MG213 cells expressing E1A, Rb sequestered; DMSO wells 0%, reference activator 100%; activation, % at 9.1 µM; 30% of 3,500 active; AID 652260;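 active means activation above its plate's cutoff, the mean activation of tested wells plus 3 SD, cut at about 7.9% in these data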
GAL4-VP16 Luc: counter-screen for SMARCA2 activators: GAL4-VP16 luciferase reporter activation; HEK293 GAL4-VP16 pG5luc reporter, luciferase luminescence; scaled: DMSO wells 0%, SAHA wells 100%; 41% of 3,500 active; AID 686939; shares compounds with SMARCA2 activ; activation, % at 9.1 µM;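 active means activation above the solvent-only control well mean plus 3 SD, averaged across control plates, cut at about 5.2% in these data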
Large screens that a line does not name were inactive (follow-up assays come after a bar, where shown).

CC(=O)Nc1ccc(-c2cn3cc(C)ccc3n2)cc1	Efflux pump inh 6.5, SMARCA2 activ 8.1 (no result: TAG inh) | Yeast cmpd fluor inactive | CaMdr1 efflux inh inactive | Cdr2 pump inh inactive | Cdr1 pump inh inactive | SMARCA2 conf inactive | GAL4-VP16 Luc 11
O=C(CCCOc1ccc(Cl)cc1Cl)N1CCN(c2ccccn2)CC1	TbMetRS inhib 12 (no result: TAG inh) | TbMetRS confirm 20 | Jurkat tox inactive | Tb MetRS inh FP inactive
COc1ccc(-c2cc(C(=O)Nc3ccc(OC)c(OC)c3)no2)cc1	Efflux pump inh 1.4 (no result: TAG inh) | Yeast cmpd fluor inactive | CaMdr1 efflux inh inactive | Cdr2 pump inh inactive | Cdr1 pump inh inactive
Cc1ccnc(N2C(=O)c3cccc4c([N+](=O)[O-])ccc(c34)C2=O)c1	Efflux pump inh 0.9, SMARCA2 activ 9.9 (no result: TAG inh) | Yeast cmpd fluor inactive | CaMdr1 efflux inh inactive | Cdr2 pump inh inactive | Cdr1 pump inh inactive | SMARCA2 conf inactive | GAL4-VP16 Luc inactive
O=C(CCCOc1ccc(Cl)cc1Cl)N/N=C/c1ccco1	TbMetRS inhib 17 | TbMetRS confirm 52 | Jurkat tox inactive | Tb MetRS inh FP 57
COc1ccc(CCNc2oc(-c3ccccc3OC)nc2C#N)cc1	none
C[C@H]1CN([C@@H](C)CO)C(=O)c2cc(NC(=O)Nc3cccc4ccccc34)ccc2O[C@@H]1CN(C)Cc1ccc(-c2ccccc2)cc1	Efflux pump inh 1.8, TAG inh 72 | Yeast cmpd fluor inactive | CaMdr1 efflux inh inactive | Cdr2 pump inh 188 | Cdr1 pump inh inactive | H9c2 TAG conf 71
COc1ccc(C(C(=O)NC(C)(C)C)N(Cc2ccco2)C(=O)CCC(=O)Nc2cc(C)on2)cc1 (stereo unspecified)	TAG inh 56 | Yeast cmpd fluor inactive | CaMdr1 efflux inh inactive | Cdr2 pump inh inactive | Cdr1 pump inh inactive | H9c2 TAG conf 46
O=C(CCCc1ccccc1)Nc1cccc([N+](=O)[O-])c1	Efflux pump inh 0.8 | Yeast cmpd fluor inactive | CaMdr1 efflux inh inactive | Cdr2 pump inh inactive | Cdr1 pump inh inactive
CN1CCCC1CCNc1ccc2sc3ccccc3c(=O)c2c1 (stereo unspecified)	Efflux pump inh 2.0, SMARCA2 activ 11 | Yeast cmpd fluor 254 | CaMdr1 efflux inh inactive | Cdr2 pump inh inactive | Cdr1 pump inh inactive | SMARCA2 conf 14 | GAL4-VP16 Luc 7.5
O=C(CSc1nnc(COc2ccccc2)n1Cc1ccco1)Nc1ccc2c(c1)OCO2	none (no result: Efflux pump inh, TbMetRS inhib, TAG inh, AHR activator)
CCc1ccc(NC(=S)/N=C(\N)Nc2nc(C)c3cc(CC)ccc3n2)cc1	none
O=C(NC1CCCCN(Cc2cccc(Cl)c2)C1=O)c1ccc(F)cc1 (stereo unspecified)	none (no result: Efflux pump inh, TbMetRS inhib, TAG inh, AHR activator)
O=C(CSc1nnc(SCc2cccc3ccccc23)s1)Nc1ccc(S(=O)(=O)Nc2nccs2)cc1	none (no result: Efflux pump inh, TbMetRS inhib, TAG inh, AHR activator)
Cc1ccc(-n2c(SCC(=O)Nc3ccc(S(=O)(=O)Nc4cc(C)nc(C)n4)cc3)nnc2-c2cccs2)cc1	none (no result: Efflux pump inh, TbMetRS inhib, TAG inh, AHR activator)
COCCCN1C(=O)[C@H](CC(=O)N2CCN(C(=O)c3ccco3)CC2)[C@]2(C(=O)OC)CCCCC=C12	none (no result: Efflux pump inh, TbMetRS inhib, TAG inh, AHR activator)
CCOC(=O)C1=C(O)c2ccccc2C(=O)/C1=C\c1ccc(CC)cc1	none (no result: TAG inh, SMARCA2 activ)
O=C(CC(=O)Nc1cccc(Cl)c1)N/N=C\c1ccccc1	TbMetRS inhib 36 (no result: TAG inh) | TbMetRS confirm 82 | Jurkat tox inactive | Tb MetRS inh FP 51
Cc1ccc(Nc2nc(NCCCN3CCOCC3)nc(N)c2[N+](=O)[O-])cc1	none (no result: TAG inh)
COc1ccc(C(=O)CC(Nc2ccc([N+](=O)[O-])cc2)c2ccc(OC)cc2)cc1 (stereo unspecified)	none (no result: TAG inh)
Cc1cc(Cl)ccc1OCCCC(=O)NNC(=O)c1ccccc1O	TbMetRS inhib 6.0 | TbMetRS confirm 25 | Jurkat tox inactive | Tb MetRS inh FP 22
CCn1c(SCc2ccccc2Cl)nnc1-c1ccccc1OC	none (no result: Efflux pump inh, TbMetRS inhib, TAG inh, AHR activator)
O=C(NC(=S)Nc1cccc2ncccc12)c1cccs1	none
O=C(CCCOc1ccc(Cl)cc1Cl)N/N=C/c1ccccc1	TbMetRS inhib 12 (no result: TAG inh) | TbMetRS confirm 39 | Jurkat tox inactive | Tb MetRS inh FP 34
C=CCNc1ncnc2c1cnn2-c1cccc(C)c1	none
COc1cc(/C=C/c2nc3ccccc3s2)cc(OC)c1O	Efflux pump inh 0.8, SMARCA2 activ 11 | Yeast cmpd fluor inactive | CaMdr1 efflux inh inactive | Cdr2 pump inh inactive | Cdr1 pump inh inactive | SMARCA2 conf inactive | GAL4-VP16 Luc inactive
Cc1ccc(/C=C\c2nccc3c2[nH]c2ccccc23)cc1	Efflux pump inh 1.2, SMARCA2 activ 10, AHR activator 51 | Yeast cmpd fluor inactive | CaMdr1 efflux inh inactive | Cdr2 pump inh inactive | Cdr1 pump inh inactive | SMARCA2 conf inactive | GAL4-VP16 Luc 8.1
O=C(CC1C[C@H](C(=O)N2CCOCC2)[C@@]2(CCC3CCCC3)c3[nH]c4ccccc4c3CCN2C1=O)NCC12CC3CC(CC(C3)C1)C2 (stereo partly specified)	Efflux pump inh 1.2, TAG inh 61 | Yeast cmpd fluor inactive | CaMdr1 efflux inh inactive | Cdr2 pump inh inactive | Cdr1 pump inh inactive | H9c2 TAG conf 56
CSCCC(NC(=O)c1ccccc1Cl)C(=O)N1CCN(C(c2ccccc2)c2ccccc2)CC1 (stereo unspecified)	Efflux pump inh 0.5 | Yeast cmpd fluor inactive | CaMdr1 efflux inh inactive | Cdr2 pump inh inactive | Cdr1 pump inh inactive

Assay outcomes as filed in PubChem BioAssay.
